According to ChEMBL document CHEMBL1123658, “1-(2-pyridinyl)piperazine derivatives with antianaphylactic, antibronchospastic, and mast cell stabilizing activities” (J Med Chem, 1987):

What was measured:
[1] = In vivo toxic effect was determined in mouse after intraperitoneal administration with 10% aqueous acacia gum; value ranges from 0.27-0.43; assay type: toxicity, organism-based; details: ip
Summary of the method: (§1)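 Female albino mice (20-30 g), 10 animals per dose, dosed intraperitoneally with compound in solution or suspension; compounds tested as salts unless noted. Mortality was recorded over 7 days.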

Rattus norvegicus [2] = test: Rat PCA Test(50% inhibition of spot areas)in the female albino rats after ip administration in 10% aqueous acacia gum; Value ranges from (6-147).; details: read-out: ID50 (the source's name)
Cavia porcellus [3] = test: Antibronchospatic activity determined by histamine stimulated bronchospasm inhibition in guinea pigs after(i.v.) administration; assay type: functional, Bronchiole
Summary of the method: (§2)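 Guinea pigs, Konzett–Rössler preparation. Bronchospasm was induced with histamine. Compound was given iv (1 mL/kg) 1 min before the agonist, dissolved in saline or saline with slight excess HCl or CH3SO3H (pH 3.5–4). Three doses were tested in duplicate, chosen to give 20–90% inhibition. ID75 was read graphically from log dose–response curves.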

Rattus norvegicus [4] = test: Rat PCA Test(50% inhibition of spot areas)in the female albino rats after ip administration in 10% aqueous acacia gum; assay type: functional; details: read-out: ID50 (the source's name)
Summary of the method: (§3)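 Antiserum came from female rats given 1% egg albumin in 0.9% NaCl intramuscularly plus Haemophilus pertussis vaccine (2 × 10^10 organisms) intraperitoneally, and was collected 12 days later. Recipient rats (200-250 g) got it intradermally at a ventral site. After 24 h, groups of 10 received vehicle or compound ip. At 30 min they were challenged iv with 0.3% egg albumin plus 1% Evans blue. Blued skin areas were measured 30 min later.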

[5] = In vivo toxic effect was determined in mouse after intraperitoneal administration with 10% aqueous acacia gum; value ranges from 0.39-0.76; assay type: toxicity, organism-based; details: ip; summary of the method: as §1
Cavia porcellus [6] = test: Antibronchospatic activity was determined by inhibition of histamine stimulated bronchospasm in guinea pigs after (iv) administration; assay type: functional, Bronchiole; summary of the method: as §2
[7] = In vivo toxic effect was determined in mouse after intraperitoneal administration with 10% aqueous acacia gum; value ranges from (0.47-0.85); assay type: toxicity, organism-based; details: ip; summary of the method: as §1
Rattus norvegicus [8] = test: Rat PCA Test(50% inhibition of spot areas)in the female albino rats after ip administration in 10% aqueous acacia gum; Value ranges from(26-134); assay type: functional; details: read-out: ID50 (the source's name); summary of the method: as §3
[9] = In vivo toxic effect was determined in mouse after intraperitoneal administration with 10% aqueous acacia gum; value ranges from 0.39-0.70; assay type: toxicity, organism-based; details: ip; summary of the method: as §1
Rattus norvegicus [10] = test: Rat PCA Test(50% inhibition of spot areas)in the female albino rats after oral administration in 10% aqueous acacia gum; value ranges from 80-141; assay type: functional; details: read-out: ID50 (the source's name)
Summary of the method: (§4)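 Female rats (200-250 g) were passively sensitized by ventral intradermal anti-egg-albumin antiserum. This was raised in rats by intramuscular 1% egg albumin plus ip H. pertussis vaccine, with serum taken at 12 days. After 24 h, groups of 10 were dosed orally with compound or vehicle (10 mL/kg). At 60 min, iv challenge used 0.3% egg albumin with 1% Evans blue. Blued areas were measured after 30 min.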

Rattus norvegicus [11] = test: Rat PCA Test(50% inhibition of spot areas)in the female albino rats after (ip) administration in 10% aqueous acacia gum; value ranges from 45-69; assay type: functional; details: read-out: ID50 (the source's name)
Summary of the method: (§5)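 Female albino rats (200–250 g) received intradermal ventral injections of rat anti-egg-albumin antiserum; donors were raised with egg albumin im plus H. pertussis ip, and serum was taken at 12 days. 24 h later, compound was given ip in 10% acacia gum (10 mL/kg), 10 rats/group. Challenge 30 min later was iv 0.3% egg albumin plus 1% Evans blue. Blued areas were measured 30 min after challenge.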

[12] = In vivo toxic effect was determined in mouse after intraperitoneal administration with 10% aqueous acacia gum; value ranges from 0.48-0.77; assay type: toxicity, organism-based; details: ip; summary of the method: as §1
[13] = In vivo toxic effect was determined in mouse after oral administration with 10% aqueous acacia gum; value ranges from 1.23-1.71; assay type: toxicity, organism-based
Summary of the method: (§6)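 Female albino mice, 20-30 g. Compound given orally as solution or suspension in 10% aqueous acacia gum, 10 animals per dose. Deaths recorded over 7 days.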

Rattus norvegicus [14] = test: Rat PCA Test(50% inhibition of spot areas)in the female albino rats after (ip) administration in 10% aqueous acacia gum; value ranges from 145-288; assay type: functional; details: read-out: ID50 (the source's name); summary of the method: as §5
[15] = In vivo toxic effect was determined in mouse after oral administration with 10% aqueous acacia gum; value ranges from 3.08-6.27; assay type: toxicity, organism-based; summary of the method: as §6
Rattus norvegicus [16] = test: Rat PCA Test(50% inhibition of spot areas)in the female albino rats after (ip) administration in 10% aqueous acacia gum; assay type: functional; details: read-out: ID50 (the source's name); summary of the method: as §5
[17] = In vivo toxicity in mouse after oral administration with 10% aqueous acacia gum; assay type: organism-based; summary of the method: as §6
Rattus norvegicus [18] = test: Inhibition of mast cell degranulation was assessed in female albino rats at a dose of 45 umol/kg iv; assay type: functional
Rattus norvegicus [19] = test: Rat PCA Test(50% inhibition of spot areas)in the female albino rats after oral administration in 10% aqueous acacia gum; value ranges from 110-212; assay type: functional; details: read-out: ID50 (the source's name); summary of the method: as §4
Rattus norvegicus [20] = test: Rat PCA Test(50% inhibition of spot areas)in the female albino rats after (ip) administration in 10% aqueous acacia gum; value ranges from 57-142; assay type: functional; details: read-out: ID50 (the source's name); summary of the method: as §5
Rattus norvegicus [21] = test: Inhibition of mast cell degranulation was assessed in female albino rats at a dose of 65 umol/kg iv; assay type: functional
Rattus norvegicus [22] = test: Rat PCA Test(50% inhibition of spot areas)in the female albino rats after oral administration in 10% aqueous acacia gum; value ranges from 184-369; assay type: functional; details: read-out: ID50 (the source's name); summary of the method: as §4
Rattus norvegicus [23] = test: Rat PCA Test(50% inhibition of spot areas)in the female albino rats after (ip) administration in 10% aqueous acacia gum; value ranges from 99-415; assay type: functional; details: read-out: ID50 (the source's name); summary of the method: as §3
[24] = In vivo toxic effect was determined in mouse after intraperitoneal administration with 10% aqueous acacia gum; value ranges from 1.82-3.42; assay type: toxicity, organism-based; details: ip; summary of the method: as §1
[25] = In vivo toxic effect was determined in mouse after intraperitoneal administration with 10% aqueous acacia gum; value ranges from 0.28-0.52; assay type: toxicity, organism-based; details: ip; summary of the method: as §1
[26] = In vivo toxic effect was determined in mouse after oral administration with 10% aqueous acacia gum; value ranges from 0.41-0.93; assay type: toxicity, organism-based
Rattus norvegicus [27] = test: Rat PCA Test(50% inhibition of spot areas)in the female albino rats after oral administration in 10% aqueous acacia gum; value ranges from 161-222; assay type: functional; details: read-out: ID50 (the source's name); summary of the method: as §4
Rattus norvegicus [28] = test: Rat PCA Test(50% inhibition of spot areas)in the female albino rats after (ip) administration in 10% aqueous acacia gum; value ranges from 128-203; assay type: functional; details: read-out: ID50 (the source's name); summary of the method: as §5
Mus musculus = test: In vivo toxic effect was determined in mouse after intraperitoneal administration with 10% aqueous acacia gum; NA means poorly absorbed; assay type: toxicity, organism-based; details: ip; summary of the method: as §1
[29] = In vivo toxic effect was determined in mouse after oral administration with 10% aqueous acacia gum; value ranges from 4.50-5.90; assay type: toxicity, organism-based; summary of the method: as §6
Rattus norvegicus [30] = test: Inhibition of mast cell degranulation was assessed in female albino rats at a dose of 50 umol/kg iv; assay type: functional

Cc1c(C)c([N+](=O)[O-])c(C)c(C)c1C(=O)NCCN1CCN(c2ccccn2)CC1.Cl.Cl
LD50 [1]: 320 µmol/kg
ED50 (Rattus norvegicus [2]): 30 µmol/kg

Cc1cc(N)cc(C)c1C(=O)NCCN1CCN(c2ccccn2)CC1.Cl
ID75 (Cavia porcellus [3]): 5.27 µM/kg
ED50 (Rattus norvegicus [4]): > 167 µmol/kg
LD50 [5]: 550 µmol/kg

CCCCOc1cc(C(=O)NCCN2CCN(c3ccccn3)CC2)c2ccccc2n1.Cl.Cl
ID75 (Cavia porcellus [6]): 8.15 µM/kg
ED50 (Rattus norvegicus [4]): > 175 µmol/kg
LD50 [7]: 540 µmol/kg

Cc1cc([N+](=O)[O-])cc(C)c1C(=O)NCCN1CCN(c2ccccn2)CC1.Cl.Cl
ID75 (Cavia porcellus [3]): 4.6 µM/kg
ED50 (Rattus norvegicus [8]): 78 µmol/kg
LD50 [9]: 530 µmol/kg

COc1cccc(N2CCN(CCC(=O)Nc3ccc(N)cc3)CC2)n1.Cl.Cl
ID75 (Cavia porcellus [3]): 0.4 µM/kg
ED50 (Rattus norvegicus [10]): 106 µmol/kg
ED50 (Rattus norvegicus [11]): 56 µmol/kg
LD50 [12]: 530 µmol/kg
LD50 [13]: 1600 µmol/kg

COc1cccc(N2CCN(CCC(=O)Nc3ccc([N+](=O)[O-])cc3)CC2)n1.Cl
ID75 (Cavia porcellus [3]): 0.16 µM/kg
ED50 (Rattus norvegicus [14]): 204 µmol/kg
LD50 [15]: 4390 µmol/kg

COc1cccc(N2CCN(CCC(=O)Nc3ccccc3[N+](=O)[O-])CC2)n1.Cl
ID75 (Cavia porcellus [3]): 0.52 µM/kg
ED50 (Rattus norvegicus [16]): > 237 µmol/kg
LD50 [17]: > 7100 µmol/kg

CC(=O)Nc1ccc(NC(=O)CCN2CCN(c3ccccn3)CC2)cc1.Cl.Cl
inhibition in vivo at 45 µmol/kg (Rattus norvegicus [18]): 29%
ID75 (Cavia porcellus [3]): 0.97 µM/kg
ED50 (Rattus norvegicus [19]): 153 µmol/kg
ED50 (Rattus norvegicus [20]): 90 µmol/kg
LD50 [17]: > 6810 µmol/kg

Cl.Cl.NC(=O)CCN1CCN(c2ccccn2)CC1
inhibition in vivo at 65 µmol/kg (Rattus norvegicus [21]): 23%
ID75 (Cavia porcellus [3]): 2.47 µM/kg
ED50 (Rattus norvegicus [22]): 260 µmol/kg
ED50 (Rattus norvegicus [23]): 203 µmol/kg
LD50 [24]: 2440 µmol/kg

Cl.Cl.N#Cc1ccc(NC(=O)CCN2CCN(c3ccccn3)CC2)cc1
ID75 (Cavia porcellus [3]): 0.64 µM/kg
ED50 (Rattus norvegicus [16]): > 39 µmol/kg
LD50 [25]: 390 µmol/kg
LD50 [26]: 620 µmol/kg

Cl.Cl.O=C(CCN1CCN(c2ccccn2)CC1)Nc1ccc(O)cc1
ID75 (Cavia porcellus [3]): 0.49 µM/kg
ED50 (Rattus norvegicus [27]): 189 µmol/kg
ED50 (Rattus norvegicus [28]): 161 µmol/kg
LD50 (Mus musculus): Not Active
LD50 [29]: 5200 µmol/kg
inhibition in vivo at 50 µmol/kg (Rattus norvegicus [30]): 64%
